# Data published in the RNAGym collection of RNA variant scans (doi:10.1126/science.aae0568).
# Variants at the floor of the assay were thinned out.
# B1: tRNA (parent)
# chain: GUUCCGUUGGCGUAAUGGUAACGCGUCUCCCUCCUAAGGAGAAGACUGCGGGUUCGAGUCCCGUACGGAACG
# Variants of: B1
# Test: yeast fitness relative to wild type (ratio to wild type); higher = fitter; tRNA-Arg(CCU), competitive growth, 37 C, YPD
# Summary of the method: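 Changes in genotype frequencies gave Darwinian fitness relative to wild type. Frequencies were read by 100-nucleotide paired-end sequencing of gene amplicons before and after pooled Saccharomyces cerevisiae strains, carrying tRNA-Arg(CCU) gene variants at the native locus, were competed in YPD at 37°C for 24 hours in six replicates. A genotype was kept only with ≥ 100 starting reads, and estimates < 0.5 were set to 0.5.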
row,Variant,yeast fitness
1,GUUCCGUUGGCGUAAUGGUAACGCGUCUCCCUCCUAAGGAGAAGACUGCGGGUUCGAGACCCGUACGUAACG,0.769
2,GUUCCGUUGGCGUAAUGGUAACGCGUCUCCCUCCUAAGGAGAAGACUGCGGGUUCGAGACCCGGACGGAACG,0.52
3,GUUCCGUUGGCGUAAUGGUAACGCGUCUCCCUCCUAAGGAGAAGACUGCGGGUUCGAGCCCCGUCCGGAACG,0.837
4,GUUCCGUUGGCGUAAUGGUAACGCGUCUCCCUCCUAAGGAGAAGACUGCGGGUUCGAGCCCCGUACGGUACG,1.02
5,GUUCCGUUGGCGUAAUGGUAACGCGUCUCCCUCCUAAGGAGAAGACUGCGGGUUCGAGCCCCGUACGGACCG,0.897
6,GUUCCGUUGGCGUAAUGGUAACGCGUCUCCCUCCUAAGGAGAAGACUGCGGGUUCGAGCCCCGUACGGAUCG,1.01
7,GUUCCGUUGGCGUAAUGGUAACGCGUCUCCCUCCUAAGGAGAAGACUGCGGGUUCGAGCUCCGUACGGAACG,0.704
8,GUUCCGUUGGCGUAAUGGUAACGCGUCUCCCUCCUAAGGAGAAGACUGCGGGUUCGAGCCACGUAAGGAACG,≤ 0.5
9,GUUCCGUUGGCGUAAUGGUAACGCGUCUCCCUCCUAAGGAGAAGACUGCGGGUUCGAGCCUCGUACGGAACG,0.839
10,GUUCCGUUGGCGUAAUGGUAACGCGUCUCCCUCCUAAGGAGAAGACUGCGGGUUCGAGCCCUGUACGGAACG,0.814
11,GUUCCGUUGGCGUAAUGGUAACGCGUCUCCCUCCUAAGGAGAAGACUGCGGGUUCGAGGCCCGUGCGGAACG,0.965
12,GUUCCGUUGGCGUAAUGGUAACGCGUCUCCCUCCUAAGGAGAAGACUGCGGGUUCGAGGCCCGUUCGGAACG,0.917
13,GUUCCGUUGGCGUAAUGGUAACGCGUCUCCCUCCUAAGGAGAAGACUGCGGGUUCGAGGCCUGUACGGAACG,0.875
14,GUUCCGUUGGCGUAAUGGUAACGCGUCUCCCUCCUAAGGAGAAGACUGCGGGUUCGAGGCCCGUACAGAACG,0.796
15,GUUCCGUUGGCGUAAUGGUAACGCGUCUCCCUCCUAAGGAGAAGACUGCGGGUUCGAGUACCGUGCGGAACG,0.573
16,GUUCCGUUGGCGUAAUGGUAACGCGUCUCCCUCCUAAGGAGAAGACUGCGGGUUCGAGUACCGUUCGGAUCG,0.53
17,GUUCCGUUGGCGUAAUGGUAACGCGUCUCCCUCCUAAGGAGAAGACUGCGGGUUCGAGUACCGUACGGCACG,0.752
18,GUUCCGUUGGCGUAAUGGUAACGCGUCUCCCUCCUAAGGAGAAGACUGCGGGUUCGAGUACCGUACGGUACG,0.746
19,GUUCCGUUGGCGUAAUGGUAACGCGUCUCCCUCCUAAGGAGAAGACUGCGGGUUCGAGUACCGUACGGACCG,0.621

row,Variant,yeast fitness
1,GUUCCGUUGGCGUAAUGGUAACGCGUCUCCCUCCUAAGGAGAAGACUGCGGGUUCGAGUACCGUACGGAGCG,0.531
2,GUUCCGUUGGCGUAAUGGUAACGCGUCUCCCUCCUAAGGAGAAGACUGCGGGUUCGAGUAACAUACGGAACG,0.605
3,GUUCCGUUGGCGUAAUGGUAACGCGUCUCCCUCCUAAGGAGAAGACUGCGGGUUCGAGUAUCCUAUGGAACG,≤ 0.5
4,GUUCCGUUGGCGUAAUGGUAACGCGUCUCCCUCCUAAGGAGAAGACUGCGGGUUCGAGUACGGUACGGACCG,≤ 0.5
5,GUUCCGUUGGCGUAAUGGUAACGCGUCUCCCUCCUAAGGAGAAGACUGCGGGUUCGAGUACCGUAGGGAACG,0.773
6,GUUCCGUUGGCGUAAUGGUAACGCGUCUCCCUCCUAAGGAGAAGACUGCGGGUUCGAGUACCGUAUGGAACG,0.608
7,GUUCCGUUGGCGUAAUGGUAACGCGUCUCCCUCCUAAGGAGAAGACUGCGGGUUCGAGUACCGUAUGCAACG,≤ 0.5
8,GUUCCGUUGGCGUAAUGGUAACGCGUCUCCCUCCUAAGGAGAAGACUGCGGGUUCGAGUACCGCACGGAACG,0.718
9,GUUCCGUUGGCGUAAUGGUAACGCGUCUCCCUCCUAAGGAGAAGACUGCGGGUUCGAGUGCCGUACGGUACG,0.655
10,GUUCCGUUGGCGUAAUGGUAACGCGUCUCCCUCCUAAGGAGAAGACUGCGGGUUCGAGUGACGUACGGGACG,0.586
11,GUUCCGUUGGCGUAAUGGUAACGCGUCUCCCUCCUAAGGAGAAGACUGCGGGUUCGAGUGCCGUAAGGAACG,0.541
12,GUUCCGUUGGCGUAAUGGUAACGCGUCUCCCUCCUAAGGAGAAGACUGCGGGUUCGAGUGCCGUAGGGGACG,0.593
13,GUUCCGUUGGCGUAAUGGUAACGCGUCUCCCUCCUAAGGAGAAGACUGCGGGUUCGAGUGCCGUAUGGAACG,0.599
14,GUUCCGUUGGCGUAAUGGUAACGCGUCUCCCUCCUAAGGAGAAGACUGCGGGUUCGAGUGCCAUACAGAACG,≤ 0.5
15,GUUCCGUUGGCGUAAUGGUAACGCGUCUCCCUCCUAAGGAGAAGACUGCGGGUUCGAGUGCCGUACGCAACG,0.603
16,GUUCCGUUGGCGUAAUGGUAACGCGUCUCCCUCCUAAGGAGAAGACUGCGGGUUCGAGUUCCGUACGGAGCG,0.786
17,GUUCCGUUGGCGUAAUGGUAACGCGUCUCCCUCCUAAGGAGAAGACUGCGGGUUCGAGUUGCGUACAGAACG,≤ 0.5
18,GUUCCGUUGGCGUAAUGGUAACGCGUCUCCCUCCUAAGGAGAAGACUGCGGGUUCGAGUUCAGUACGGAACG,≤ 0.5
19,GUUCCGUUGGCGUAAUGGUAACGCGUCUCCCUCCUAAGGAGAAGACUGCGGGUUCGAGUUCGGUACGGAACG,0.688
